The values that follow come from ChEMBL document CHEMBL4190374, “Structure-Function Evaluation of Imidazopyridine Derivatives Selective for δ-Subunit-Containing γ-Aminobutyric Acid Type A (GABAA) Receptors” (J Med Chem, 2018).

pEC50, pIC50: −log10 of the molar value.

By pIC50 is commonly meant the negative decadic logarithm of the IC50, by convention in mol/L. As a reminder, the pEC50 is −log10 of the EC50, conventionally taken in molar units.

Experiment [1] has as its target Gamma-aminobutyric acid receptor subunit alpha-4/beta-3/gamma-2 (Rattus norvegicus, UniProt P18508+P28471+P63079). Briefly: Displacement of [3H]EBOB from rat GABA-A receptor alpha4beta3gamma2 expressed in HEK293 cell membranes after 90 mins by liquid scintillation counting analysis. The method, boiled down: (§1)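 Crude membranes from HEK 293 cells transiently Ca-phosphate-transfected with rat subunit cDNAs, harvested at 48 h. Membranes (150-200 µg protein) incubated with 3 nM [3H]EBOB in 50 mM Tris/citrate pH 7.3 plus 0.2 M NaCl. Compound up to 10 µM, final DMSO 0.1%, no GABA, 90 min at 21 °C. Bound radioligand collected by GF/C filtration and counted by scintillation.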
(Displacement assays read how much labelled ligand stays bound in the presence of the test substance.)

The target of experiment [2] is T1, Gamma-aminobutyric acid receptor subunit alpha-6/beta-3 (Rattus norvegicus, UniProt P30191+P63079). Briefly: Displacement of [3H]EBOB from rat GABA-A receptor alpha6beta3 expressed in HEK293 cell membranes after 90 mins by liquid scintillation counting analysis. The essentials: as §1
T1 sequence (P30191 whole entry): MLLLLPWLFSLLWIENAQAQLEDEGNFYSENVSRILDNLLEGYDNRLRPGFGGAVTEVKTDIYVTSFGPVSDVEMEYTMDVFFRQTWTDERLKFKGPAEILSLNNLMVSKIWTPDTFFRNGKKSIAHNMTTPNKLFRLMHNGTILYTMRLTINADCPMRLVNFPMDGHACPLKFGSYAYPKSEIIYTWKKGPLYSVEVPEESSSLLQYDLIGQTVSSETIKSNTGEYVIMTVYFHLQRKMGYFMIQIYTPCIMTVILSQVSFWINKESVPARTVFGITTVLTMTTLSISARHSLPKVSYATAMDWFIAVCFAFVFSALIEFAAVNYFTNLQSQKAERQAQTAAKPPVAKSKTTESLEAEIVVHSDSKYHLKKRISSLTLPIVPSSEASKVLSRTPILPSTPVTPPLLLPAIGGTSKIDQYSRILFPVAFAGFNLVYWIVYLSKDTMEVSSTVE
T1 sequence (P63079 whole entry): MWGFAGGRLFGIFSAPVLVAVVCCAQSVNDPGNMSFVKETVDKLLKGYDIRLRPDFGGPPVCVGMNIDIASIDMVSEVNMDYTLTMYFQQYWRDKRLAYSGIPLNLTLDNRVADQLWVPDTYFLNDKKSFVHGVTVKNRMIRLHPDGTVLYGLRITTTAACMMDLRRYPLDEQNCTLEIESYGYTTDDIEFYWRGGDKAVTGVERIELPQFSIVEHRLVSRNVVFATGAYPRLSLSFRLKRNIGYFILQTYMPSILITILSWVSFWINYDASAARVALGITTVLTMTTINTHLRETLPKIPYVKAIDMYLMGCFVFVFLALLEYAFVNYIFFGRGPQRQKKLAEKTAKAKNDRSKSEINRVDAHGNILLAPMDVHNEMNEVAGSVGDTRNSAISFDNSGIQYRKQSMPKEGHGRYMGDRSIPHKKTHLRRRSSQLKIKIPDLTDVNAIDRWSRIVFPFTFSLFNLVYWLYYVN
Experiment [3] deals with GABA A receptor alpha-6/beta-2/gamma-2 (Rattus norvegicus, UniProt P18508+P30191+P63138). Briefly: Displacement of [3H]EBOB from rat GABA-A receptor alpha6beta2gamma2 expressed in HEK293 cell membranes after 90 mins by liquid scintillation counting analysis. The essentials: as §1
GABA A receptor alpha-6/beta-2/gamma-2, sequence (P18508 whole entry): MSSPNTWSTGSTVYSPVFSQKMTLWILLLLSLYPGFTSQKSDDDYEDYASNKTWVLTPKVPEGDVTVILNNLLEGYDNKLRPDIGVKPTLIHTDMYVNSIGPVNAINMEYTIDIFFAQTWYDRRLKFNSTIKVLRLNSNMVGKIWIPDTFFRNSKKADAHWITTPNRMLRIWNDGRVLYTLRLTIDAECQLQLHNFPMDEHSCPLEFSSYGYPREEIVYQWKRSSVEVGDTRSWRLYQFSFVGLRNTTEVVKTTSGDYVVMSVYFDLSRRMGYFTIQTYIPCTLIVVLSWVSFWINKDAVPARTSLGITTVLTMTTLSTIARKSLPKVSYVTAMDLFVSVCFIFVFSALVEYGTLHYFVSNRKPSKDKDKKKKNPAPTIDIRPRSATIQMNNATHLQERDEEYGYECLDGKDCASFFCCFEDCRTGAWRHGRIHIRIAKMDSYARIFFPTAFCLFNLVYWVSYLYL
GABA A receptor alpha-6/beta-2/gamma-2, sequence (P30191 whole entry): as the sequence (P30191 whole entry) above
GABA A receptor alpha-6/beta-2/gamma-2, sequence (P63138 whole entry): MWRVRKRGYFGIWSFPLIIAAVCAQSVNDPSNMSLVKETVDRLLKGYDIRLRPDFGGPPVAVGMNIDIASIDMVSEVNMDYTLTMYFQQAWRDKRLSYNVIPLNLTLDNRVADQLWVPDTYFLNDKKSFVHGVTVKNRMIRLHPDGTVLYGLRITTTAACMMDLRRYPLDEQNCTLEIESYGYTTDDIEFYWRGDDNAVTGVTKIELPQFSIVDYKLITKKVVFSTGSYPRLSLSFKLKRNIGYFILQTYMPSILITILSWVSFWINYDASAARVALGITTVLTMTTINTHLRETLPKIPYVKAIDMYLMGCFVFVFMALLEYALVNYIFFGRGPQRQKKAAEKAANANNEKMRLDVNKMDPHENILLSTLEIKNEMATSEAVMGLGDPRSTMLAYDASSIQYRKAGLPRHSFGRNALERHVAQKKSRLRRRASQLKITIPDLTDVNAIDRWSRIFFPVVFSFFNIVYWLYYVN
The target in experiment [4] is Gamma-aminobutyric acid receptor subunit alpha-1/beta-3 (Rattus norvegicus) (UniProt P62813+P63079). Kind of experiment: Displacement of [3H]EBOB from rat GABA-A receptor alpha1beta3 expressed in HEK293 cell membranes at 10 uM after 90 mins by liquid scintillation counting analysis relative to control. The method, boiled down:
as §1

For experiment [5], the target named is T2, Gamma-aminobutyric acid receptor subunit alpha-4/beta-3 (Rattus norvegicus) (UniProt P28471+P63079). Kind of experiment: Displacement of [3H]EBOB from rat GABA-A receptor alpha4beta3 expressed in HEK293 cell membranes up to 10 uM after 90 mins by liquid scintillation counting analysis relative to control. The essentials:
as §1

Experiment [6] concerns the target T3, Gamma-aminobutyric acid receptor subunit alpha-4/beta-3/gamma-2 (Rattus norvegicus) (UniProt P18508+P28471+P63079). Briefly: Displacement of [3H]EBOB from rat GABA-A receptor alpha4beta3gamma2 expressed in HEK293 cell membranes up to 10 uM after 90 mins by liquid scintillation counting analysis relative to control. The essentials:
as §1

The species entered for experiment [7] is Rattus norvegicus. Kind of experiment: Selectivity ratio of IC50 for rat GABA-A receptor alpha6beta2gamma2 expressed in HEK293 cells to IC50 for rat GABA-A receptor alpha6beta2delta expressed in HEK293 cells. In kind it is cell-based.
For experiment [8], the target named is Gamma-aminobutyric acid receptor subunit alpha-1/beta-3/delta (Rattus norvegicus, UniProt P18506+P62813+P63079). Kind of experiment: Modulation of rat […] GABA-A receptor alpha1beta3delta expressed in HEK293 cells in presence of GABA by patch-clamp assay. It is filed as cell-based. The method, boiled down: (§2)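 Rat GABA-A subunits were transiently co-transfected with eGFP into HEK293 cells on coverslips. Fluorescent cells were recorded by whole-cell patch clamp 48 h later; bath pH 7.4, KCl/KOH pipette pH 7.2. Compound was applied at increasing concentrations up to 10 µM with the receptor-specific GABA EC20. Peak currents were fitted logistically for EC50, Hill and % modulation, as mean ± S.E.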
Gamma-aminobutyric acid receptor subunit alpha-1/beta-3/delta, sequence (P18506 whole entry): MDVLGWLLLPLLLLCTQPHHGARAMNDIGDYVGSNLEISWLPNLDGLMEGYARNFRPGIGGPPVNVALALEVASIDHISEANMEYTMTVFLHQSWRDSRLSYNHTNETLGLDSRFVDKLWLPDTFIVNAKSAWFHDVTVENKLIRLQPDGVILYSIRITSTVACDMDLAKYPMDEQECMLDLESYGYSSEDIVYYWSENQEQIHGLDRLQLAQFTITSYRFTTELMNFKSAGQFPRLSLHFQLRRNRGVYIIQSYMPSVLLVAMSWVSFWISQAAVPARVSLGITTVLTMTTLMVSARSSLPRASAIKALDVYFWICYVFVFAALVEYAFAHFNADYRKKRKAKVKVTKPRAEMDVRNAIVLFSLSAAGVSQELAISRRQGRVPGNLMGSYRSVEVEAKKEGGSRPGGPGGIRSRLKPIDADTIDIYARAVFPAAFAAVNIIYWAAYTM
Gamma-aminobutyric acid receptor subunit alpha-1/beta-3/delta, sequence (P62813 whole entry): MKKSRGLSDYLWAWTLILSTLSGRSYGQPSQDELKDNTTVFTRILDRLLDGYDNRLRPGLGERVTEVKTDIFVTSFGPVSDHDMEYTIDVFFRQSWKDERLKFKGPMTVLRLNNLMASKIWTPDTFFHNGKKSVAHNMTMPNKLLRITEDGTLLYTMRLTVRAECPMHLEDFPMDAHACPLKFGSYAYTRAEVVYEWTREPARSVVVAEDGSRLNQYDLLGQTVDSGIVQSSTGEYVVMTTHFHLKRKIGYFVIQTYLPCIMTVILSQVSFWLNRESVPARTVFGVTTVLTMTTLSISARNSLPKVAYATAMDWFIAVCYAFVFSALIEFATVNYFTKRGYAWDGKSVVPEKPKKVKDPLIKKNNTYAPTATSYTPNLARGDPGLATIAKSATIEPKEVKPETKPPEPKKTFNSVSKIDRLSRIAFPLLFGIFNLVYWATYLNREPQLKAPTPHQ
Gamma-aminobutyric acid receptor subunit alpha-1/beta-3/delta, sequence (P63079 whole entry): as the sequence (P63079 whole entry) above

The target in experiment [9] is Gamma-aminobutyric acid receptor subunit alpha-4/beta-3 (Rattus norvegicus, UniProt P28471+P63079). Briefly: Modulation of rat […] GABA-A receptor alpha4beta3 expressed in HEK293 cells in presence of GABA by patch-clamp assay. In kind it is cell-based. The method, boiled down: as §2
Gamma-aminobutyric acid receptor subunit alpha-4/beta-3, sequence (P28471 whole entry): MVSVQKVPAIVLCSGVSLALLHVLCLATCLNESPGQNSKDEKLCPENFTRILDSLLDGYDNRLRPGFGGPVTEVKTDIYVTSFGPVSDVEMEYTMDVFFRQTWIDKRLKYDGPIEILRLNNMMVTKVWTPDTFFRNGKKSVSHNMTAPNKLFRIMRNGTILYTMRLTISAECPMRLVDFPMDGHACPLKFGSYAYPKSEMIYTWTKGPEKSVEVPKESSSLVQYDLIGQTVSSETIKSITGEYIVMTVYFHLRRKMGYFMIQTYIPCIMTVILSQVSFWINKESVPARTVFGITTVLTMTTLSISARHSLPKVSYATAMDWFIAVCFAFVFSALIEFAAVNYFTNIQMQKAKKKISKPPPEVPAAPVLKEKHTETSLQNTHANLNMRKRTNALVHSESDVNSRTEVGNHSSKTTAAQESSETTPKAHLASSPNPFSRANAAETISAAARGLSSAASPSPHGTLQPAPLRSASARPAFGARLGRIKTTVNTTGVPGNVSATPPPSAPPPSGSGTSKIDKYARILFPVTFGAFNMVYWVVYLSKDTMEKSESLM
Gamma-aminobutyric acid receptor subunit alpha-4/beta-3, sequence (P63079 whole entry): as the sequence (P63079 whole entry) above
In experiment [10] the target is T1, Gamma-aminobutyric acid receptor subunit alpha-6/beta-3. Kind of experiment: Modulation of rat […] GABA-A receptor alpha6beta3 expressed in HEK293 cells in presence of GABA by patch-clamp assay. It is filed as cell-based. The method, boiled down: as §2
For orientation: Patch clamp records ionic current or voltage across a cell membrane.

Experiment [11] deals with Gamma-aminobutyric acid receptor subunit alpha-6/beta-3/gamma-2 (Rattus norvegicus, UniProt P18508+P30191+P63079). Briefly: Modulation of rat […] GABA-A receptor alpha6beta3gamma2 expressed in HEK293 cells in presence of GABA by patch-clamp assay. It is filed as cell-based. The method, boiled down: as §2
Gamma-aminobutyric acid receptor subunit alpha-6/beta-3/gamma-2, sequence (P18508 whole entry): as the sequence (P18508 whole entry) above
Gamma-aminobutyric acid receptor subunit alpha-6/beta-3/gamma-2, sequence (P30191 whole entry): as the sequence (P30191 whole entry) above
Gamma-aminobutyric acid receptor subunit alpha-6/beta-3/gamma-2, sequence (P63079 whole entry): as the sequence (P63079 whole entry) above
Experiment [12] deals with Gamma-aminobutyric acid receptor subunit alpha-1/beta-3/delta (Rattus norvegicus) (UniProt P18506+P62813+P63079). Kind of experiment: Modulation of rat […] GABA-A receptor alpha1beta3delta expressed in HEK293 cells up to 10 uM in presence of GABA by patch-clamp assay relative to control. It is filed as cell-based. The essentials: as §2
Experiment [13] addresses T2, Gamma-aminobutyric acid receptor subunit alpha-4/beta-3 (Rattus norvegicus). Briefly: Modulation of rat […] GABA-A receptor alpha4beta3 expressed in HEK293 cells up to 10 uM in presence of GABA by patch-clamp assay relative to control. In kind it is cell-based. The essentials: as §2
Experiment [14] has as its target Gamma-aminobutyric acid receptor subunit alpha-4/beta-3/delta (Rattus norvegicus) (UniProt P18506+P28471+P63079). Briefly: Modulation of rat […] GABA-A receptor alpha4beta3delta expressed in HEK293 cells up to 10 uM in presence of GABA by patch-clamp assay relative to control. In kind it is cell-based. The essentials: as §2
Experiment [15] addresses Gamma-aminobutyric acid receptor subunit alpha-1/beta-3/gamma-2 (Rattus norvegicus) (UniProt P18508+P62813+P63079). Kind of experiment: Agonist activity at rat […] GABA-A receptor alpha1beta3gamma2 expressed in HEK293 cells assessed as ratio of I0 to GABA Imax at 10 uM in absence of GABA by patch-clamp assay. It is filed as cell-based. The essentials: (§3)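 Whole-cell patch clamp on single fluorescent HEK 293 cells 48 h after transient co-transfection with rat subunit cDNAs plus eGFP. Extracellular solution 135 mM NaCl, 5.3 mM KCl, 2 mM CaCl2, 2 mM MgSO4, 10 mM HEPES pH 7.4, perfused 3 mL/min. Compound at 10 µM without GABA. Current expressed relative to 1 mM GABA at the same receptor (I0/Imax GABA), mean ± S.D. of n experiments.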

Experiment [16] addresses T3, Gamma-aminobutyric acid receptor subunit alpha-4/beta-3/gamma-2 (Rattus norvegicus). Kind of experiment: Agonist activity at rat […] GABA-A receptor alpha4beta3gamma2 expressed in HEK293 cells assessed as ratio of I0 to GABA Imax at 10 uM in absence of GABA by patch-clamp assay. In kind it is cell-based. The method, boiled down: as §3
Experiment [17] addresses Gamma-aminobutyric acid receptor subunit alpha-6/beta-3/gamma-2 (Rattus norvegicus) (UniProt P18508+P30191+P63079). Kind of experiment: Agonist activity at rat […] GABA-A receptor alpha6beta3gamma2 expressed in HEK293 cells assessed as ratio of I0 to GABA Imax at 10 uM in absence of GABA by patch-clamp assay. In kind it is cell-based. The essentials:
as §3

Experiment [18] has as its target T4, Gamma-aminobutyric acid receptor subunit alpha-6/beta-3/delta (Rattus norvegicus) (UniProt P18506+P30191+P63079). Briefly: Agonist activity at rat […] GABA-A receptor alpha6beta3delta expressed in HEK293 cells assessed as ratio of I0 to GABA Imax at 10 uM in absence of GABA by patch-clamp assay. It is filed as cell-based. The method, boiled down: as §3

Experiment [19] deals with T4, Gamma-aminobutyric acid receptor subunit alpha-6/beta-3/delta (Rattus norvegicus). Kind of experiment: (§4) Displacement of [3H]EBOB from rat GABA-A receptor alpha6beta3delta expressed in HEK293 cell membranes after 90 mins in presence of GABA by liquid scintillation counting analysis.
The target of experiment [20] is Gamma-aminobutyric acid receptor subunit alpha-6/beta-3/delta (Rattus norvegicus, UniProt P18506+P30191+P63079). Described as §4.
Gamma-aminobutyric acid receptor subunit alpha-6/beta-3/delta, sequence (P18506 whole entry): as the sequence (P18506 whole entry) above
Gamma-aminobutyric acid receptor subunit alpha-6/beta-3/delta, sequence (P30191 whole entry): as the sequence (P30191 whole entry) above
Gamma-aminobutyric acid receptor subunit alpha-6/beta-3/delta, sequence (P63079 whole entry): as the sequence (P63079 whole entry) above
The species named for experiment [21] is Rattus norvegicus. Kind of experiment: Selectivity ratio of IC50 for rat GABA-A receptor alpha6beta3delta expressed in HEK293 cells to IC50 for rat GABA-A receptor alpha6beta2delta expressed in HEK293 cells. It is filed as cell-based.

Gamma-aminobutyric acid receptor subunit alpha-4/beta-3/gamma-2, sequence (P18508 whole entry): as the sequence (P18508 whole entry) above
Gamma-aminobutyric acid receptor subunit alpha-4/beta-3/gamma-2, sequence (P28471 whole entry): as the sequence (P28471 whole entry) above
Gamma-aminobutyric acid receptor subunit alpha-4/beta-3/gamma-2, sequence (P63079 whole entry): as the sequence (P63079 whole entry) above

`O=C(Nc1c(-c2cccs2)nc2c(Br)cc(Br)cn12)c1ccc(Cl)cc1`: the pIC50 is 5.48 in [1], 6.10 in experiment [2], 5.95 in experiment [3] and 6.43 in [20]. Also, the Imax in experiment [4] came to 25%; in experiment [5], 80%; in [6] it was 67%; in experiment [19] it was 88%. Besides, the figures for the Ratio IC50 in the experiment filed under Rattus norvegicus [7] and in the experiment listed under Rattus norvegicus [21] were 7 and 2, respectively. Also, the negative-log EC50 (pEC50) in experiment [8] is 7.00; in [9], 7.22; in [10] it was 6.77; in [11] it was 6.06. Further, the Activity in experiment [12] came out at 201%; in experiment [13], 168%; in experiment [14], 297%. Moreover, the Ratio in experiment [15] was found to be 0.058; in experiment [16], 0.163; in [17] it was 1.12; in [18] it was 1.04.
